Our source for the IC50 and Activity values is ChEMBL document CHEMBL4261552, “4-Hydroxy-N-[3,5-bis(trifluoromethyl)phenyl]-1,2,5-thiadiazole-3-carboxamide: a novel inhibitor of the canonical NF-κB cascade” (Medchemcomm, 2017).

The subject of test [1] is MDA-MB-231. Put plainly: Cytotoxicity against human MDA-MB-231 cells after 72 hrs by CellTox green assay. Type of test: cell-based. The conditions noted are these: MDA-MB-231, 72 h. In short, it runs like this:
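MDA-MB-231 cells (5×10^3/well) exposed to 0.001 - 100 µM compound or DMSO vehicle for 72 h. Membrane-integrity loss read by CellTox green fluorescence. IC50 taken by nonlinear regression; mean ± SD of three independent experiments.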

For test [2], the target named is T1, Inhibitor of nuclear factor kappa-B kinase subunit alpha (Homo sapiens, UniProt O15111).
T1 sequence (O15111 whole entry): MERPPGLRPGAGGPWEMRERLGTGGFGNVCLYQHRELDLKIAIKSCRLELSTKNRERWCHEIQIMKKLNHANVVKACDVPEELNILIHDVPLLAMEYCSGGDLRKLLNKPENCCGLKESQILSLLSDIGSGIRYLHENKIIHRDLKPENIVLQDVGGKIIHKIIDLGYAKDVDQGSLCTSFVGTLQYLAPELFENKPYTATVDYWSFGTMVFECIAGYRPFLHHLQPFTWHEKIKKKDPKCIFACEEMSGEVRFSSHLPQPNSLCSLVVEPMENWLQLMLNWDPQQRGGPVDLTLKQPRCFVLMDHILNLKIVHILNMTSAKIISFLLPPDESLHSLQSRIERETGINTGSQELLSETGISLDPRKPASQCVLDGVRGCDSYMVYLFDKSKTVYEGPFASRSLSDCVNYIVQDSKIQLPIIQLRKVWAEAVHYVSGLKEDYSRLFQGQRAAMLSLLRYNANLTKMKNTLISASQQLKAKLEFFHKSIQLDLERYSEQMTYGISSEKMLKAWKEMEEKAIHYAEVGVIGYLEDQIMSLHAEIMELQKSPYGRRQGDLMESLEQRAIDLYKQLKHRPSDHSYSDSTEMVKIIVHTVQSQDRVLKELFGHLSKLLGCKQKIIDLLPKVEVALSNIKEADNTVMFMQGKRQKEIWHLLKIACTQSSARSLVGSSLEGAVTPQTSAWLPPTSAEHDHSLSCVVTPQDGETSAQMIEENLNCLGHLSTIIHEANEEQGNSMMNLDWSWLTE
Description: Inhibition of human IKKalpha using ERLLDDRHDSGLDSMKDEE as substrate after 60 mins in presence of ATP by ADP-Glo kinase assay. On the technique in general: ADP-Glo turns the ADP formed in a reaction into a luminescent signal.

For test [3], the target named is T2, Inhibitor of nuclear factor kappa-B kinase subunit epsilon (Homo sapiens, UniProt Q14164).
T2 sequence (Q14164 whole entry): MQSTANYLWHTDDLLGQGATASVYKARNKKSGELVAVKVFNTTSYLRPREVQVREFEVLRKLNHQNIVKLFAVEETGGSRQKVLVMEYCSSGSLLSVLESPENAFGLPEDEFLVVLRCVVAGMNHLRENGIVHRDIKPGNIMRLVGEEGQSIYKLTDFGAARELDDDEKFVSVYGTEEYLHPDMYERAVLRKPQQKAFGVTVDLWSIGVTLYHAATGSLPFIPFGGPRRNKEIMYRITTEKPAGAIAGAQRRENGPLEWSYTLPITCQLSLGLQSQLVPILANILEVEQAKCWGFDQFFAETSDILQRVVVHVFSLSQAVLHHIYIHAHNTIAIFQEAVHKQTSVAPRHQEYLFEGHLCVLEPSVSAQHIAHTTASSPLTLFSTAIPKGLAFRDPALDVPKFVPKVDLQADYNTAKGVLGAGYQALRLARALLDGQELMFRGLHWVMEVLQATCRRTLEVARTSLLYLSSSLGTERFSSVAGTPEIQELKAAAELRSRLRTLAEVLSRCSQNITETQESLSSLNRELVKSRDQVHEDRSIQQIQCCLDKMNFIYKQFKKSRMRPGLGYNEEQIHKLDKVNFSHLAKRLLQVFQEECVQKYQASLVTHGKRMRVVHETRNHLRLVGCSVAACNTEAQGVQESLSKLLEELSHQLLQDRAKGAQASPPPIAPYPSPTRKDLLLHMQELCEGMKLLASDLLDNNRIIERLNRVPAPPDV
Description: Inhibition of human IKKepsilon using ERLLDDRHDSGLDSMKDEE as substrate after 60 mins in presence of ATP by ADP-Glo kinase assay.

The target of test [4] is T3, Inhibitor of nuclear factor kappa-B kinase subunit beta (Homo sapiens, UniProt O14920).
T3 sequence (O14920 whole entry): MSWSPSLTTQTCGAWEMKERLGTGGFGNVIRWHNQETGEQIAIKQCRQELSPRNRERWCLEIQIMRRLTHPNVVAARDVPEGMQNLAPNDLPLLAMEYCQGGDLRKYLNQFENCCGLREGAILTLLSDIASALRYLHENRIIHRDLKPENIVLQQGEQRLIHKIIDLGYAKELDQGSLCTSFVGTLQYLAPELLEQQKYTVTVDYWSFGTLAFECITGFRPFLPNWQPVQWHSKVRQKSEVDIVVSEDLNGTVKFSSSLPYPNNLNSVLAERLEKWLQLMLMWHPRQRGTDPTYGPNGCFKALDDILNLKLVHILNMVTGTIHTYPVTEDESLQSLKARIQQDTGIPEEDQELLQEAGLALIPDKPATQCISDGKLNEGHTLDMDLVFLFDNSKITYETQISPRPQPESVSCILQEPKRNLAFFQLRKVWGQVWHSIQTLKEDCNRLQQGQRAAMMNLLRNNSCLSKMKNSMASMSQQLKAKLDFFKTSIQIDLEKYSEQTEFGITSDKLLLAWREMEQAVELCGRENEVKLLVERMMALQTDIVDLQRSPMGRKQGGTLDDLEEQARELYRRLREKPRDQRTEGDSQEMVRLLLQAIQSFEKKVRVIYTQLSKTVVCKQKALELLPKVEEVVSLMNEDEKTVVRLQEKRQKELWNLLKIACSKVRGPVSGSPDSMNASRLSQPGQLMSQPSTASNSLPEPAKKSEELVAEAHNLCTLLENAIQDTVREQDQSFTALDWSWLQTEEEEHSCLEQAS
Put plainly: Inhibition of IKK-beta in human Jurkat cells assessed as reduction in TNFalpha-stimulated IkBalpha degradation preincubated for 60 mins followed by TNFalpha stimulation for 20 mins by immunoblot analysis. Type of test: cell-based.

The test system of test [5] is MDA-MB-231. Description: Inhibition of constitutively activated canonical NF-kB signaling pathway in human MDA-MB-231 cells assessed as residual activity at 10 uM after 6 hrs by luciferase reporter gene assay relative to control. In kind it is cell-based. In short, it runs like this: (§1)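 MDA-MB-231 cells (constitutive NF-κB) nucleofected with 3 µg of NF-κB-RE firefly luciferase plus TK-Renilla plasmids (10:1), then cultured 24 h. Compound added for a further 6 h or 24 h, without stimulus. Firefly/Renilla ratio expressed as % of DMSO-treated control; mean ± SD of three independent experiments.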
Background: In a reporter assay the amount or activity of a reporter protein is the signal.

The target in test [6] is Mitogen-activated protein kinase kinase kinase 14 (Homo sapiens, UniProt Q99558). Description: Inhibition of human NIK using AKDVDQGSLCTSFVGTLQY as substrate after 60 mins in presence of ATP by ADP-Glo kinase assay.
Test [7] concerns MDA-MB-231. Put plainly: Inhibition of constitutively activated canonical NF-kB signaling pathway in human MDA-MB-231 cells assessed as residual activity at 10 uM after 24 hrs by luciferase reporter gene assay relative to control. Type of test: cell-based. The gist of the method:
as §1

The target of test [8] is T3, Inhibitor of nuclear factor kappa-B kinase subunit beta. Description: Inhibition of human IKKbeta using ERLLDDRHDSGLDSMKDEE as substrate after 60 mins in presence of ATP by ADP-Glo kinase assay.

Chain of Mitogen-activated protein kinase kinase kinase 14 (Q99558 whole entry): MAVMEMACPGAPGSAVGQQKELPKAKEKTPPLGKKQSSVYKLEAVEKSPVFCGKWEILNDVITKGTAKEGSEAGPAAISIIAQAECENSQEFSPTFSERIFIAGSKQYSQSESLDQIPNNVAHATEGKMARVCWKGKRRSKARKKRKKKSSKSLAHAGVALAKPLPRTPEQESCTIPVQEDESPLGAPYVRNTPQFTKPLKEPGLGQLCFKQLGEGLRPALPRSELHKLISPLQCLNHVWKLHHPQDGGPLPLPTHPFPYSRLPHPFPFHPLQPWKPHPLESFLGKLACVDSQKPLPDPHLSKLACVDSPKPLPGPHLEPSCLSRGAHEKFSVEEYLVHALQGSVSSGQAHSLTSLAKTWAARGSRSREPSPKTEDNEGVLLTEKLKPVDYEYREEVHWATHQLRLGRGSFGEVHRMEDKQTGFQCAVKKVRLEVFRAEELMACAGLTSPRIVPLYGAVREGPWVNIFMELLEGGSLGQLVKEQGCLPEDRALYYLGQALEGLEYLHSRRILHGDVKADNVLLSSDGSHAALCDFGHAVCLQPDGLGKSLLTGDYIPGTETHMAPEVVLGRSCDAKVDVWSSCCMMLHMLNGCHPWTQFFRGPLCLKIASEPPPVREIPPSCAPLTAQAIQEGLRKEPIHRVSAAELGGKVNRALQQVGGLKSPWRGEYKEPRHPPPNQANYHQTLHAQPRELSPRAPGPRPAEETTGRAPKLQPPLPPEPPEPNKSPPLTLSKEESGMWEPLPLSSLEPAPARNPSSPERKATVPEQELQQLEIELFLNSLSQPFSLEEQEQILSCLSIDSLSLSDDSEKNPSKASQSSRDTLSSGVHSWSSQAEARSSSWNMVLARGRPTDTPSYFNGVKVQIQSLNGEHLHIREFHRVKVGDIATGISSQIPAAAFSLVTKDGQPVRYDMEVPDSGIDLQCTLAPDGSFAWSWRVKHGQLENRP

A word on the IC50: it is the concentration that inhibits the measured activity by half. Regarding `O=C(Nc1cc(C(F)(F)F)cc(C(F)(F)F)c1)c1cc(Cl)ccc1O` [IMD-0354], the IC50 was 0.85 µM in the test on MDA-MB-231 [1]; above 100 µM in test [2]; above 100 µM in test [3]; 0.218 µM in test [4]; above 100 µM in test [6]; above 100 µM in test [8]. The Activity in the test on MDA-MB-231 [5] is 99%; in the test with MDA-MB-231 [7], 58.3%.

With `O=C(Nc1cc(C(F)(F)F)cc(C(F)(F)F)c1)c1nsnc1O`, the IC50 is 53 µM in the test on MDA-MB-231 [1]; above 100 µM in test [2]; above 100 µM in test [3]; 0.143 µM in test [4]; above 100 µM in test [6]; above 100 µM in test [8]. For the same compound, the Activity came to 96.1% in the test on MDA-MB-231 [5] and 63% in the test on MDA-MB-231 [7].
